≈ marks a conversion by molar mass, not a printed value.
How the values were obtained:
Staphylococcus aureus [1] = test: Antimicrobial activity against vancomycin-intermediate Staphylococcus aureus isolate MU50 assessed as bacterial count at 4 times MIC after 24 hrs by colony counting method; format: functional
How it was run: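 24-h time-kill run in triplicate in supplemented Mueller-Hinton broth (12.5 μg/ml Mg, 25 μg/ml Ca), adjusted to 1.1–1.3 mM Ca for daptomycin. […] Samples were taken at 0, 1, 4, 8 and 24 h and counted on BHI agar after 24 h at 35°C. Value is log10 CFU/ml change from baseline at 24 h.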

Staphylococcus aureus [2] = test: Antimicrobial activity against vancomycin-resistant Staphylococcus aureus isolate MI assessed as bacterial count at 32 times MIC after 24 hrs by colony counting method; format: functional
How it was run: (§1)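 Time-kill in triplicate. Mid-exponential culture (OD600 ~0.3) diluted in supplemented Mueller-Hinton broth to 5 × 10^6 CFU/ml. Daptomycin was run at physiologic calcium, 1.1 to 1.3 mM. […] Samples at 0, 1, 4, 8 and 24 h were diluted in cold saline or vacuum filtered, then spiral-plated on BHI agar for 24 h at 35°C. Value is the log10 CFU/ml change from baseline at 24 h.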

Staphylococcus aureus [3] = test: Antimicrobial activity against vancomycin-resistant Staphylococcus aureus isolate PA assessed as bacterial count at 4 times MIC after 24 hrs by colony counting method in presence of 50% human serum; format: functional
How it was run: (§2)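 Time-kill in triplicate, starting inoculum 5 × 10^6 CFU/ml from a mid-exponential culture. Medium was 50% heat-treated, filtered human serum plus 50% broth, final 25 SMHB for TD-1792 and 50 SMHB for daptomycin. Drug at multiples of MIC. Samples to 24 h were plated on BHI agar for 24 h at 35°C. Value is the log10 CFU/ml change from baseline at 24 h.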

Staphylococcus aureus [4] = test: Antimicrobial activity against vancomycin-resistant Staphylococcus aureus isolate PA assessed as bacterial count at 16 times MIC after 24 hrs by colony counting method in presence of 50% human serum; format: functional; how it was run: as §2
Staphylococcus aureus [5] = test: Antimicrobial activity against methicillin-resistant Staphylococcus aureus infected in patient with complicated skin and skin structure infections assessed as cure rate; format: functional
[6] = test system: Staphylococcus haemolyticus; test: Antimicrobial activity against vancomycin-intermediate Staphylococcus haemolyticus after 24 hrs by microdilution method; format: functional; details: for MBC / MIC50 / MIC90: Staphylococcus haemolyticus, 24 h
How it was run: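 CLSI broth microdilution in supplemented Mueller-Hinton broth (12.5 μg/ml Mg, 25 μg/ml Ca), with Ca adjusted to 1.1–1.3 mM for daptomycin. Inoculum was 5 × 10^5 CFU/ml, incubated 24 h at 35°C, done in duplicate. For MBC, clear wells were plated on BHI agar and read after 24 h at 35°C.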

Staphylococcus aureus [7] = test: Antimicrobial activity against vancomycin-resistant Staphylococcus aureus isolate PA assessed as bacterial count at 8 times MIC after 24 hrs by colony counting method; format: functional; how it was run: as §1
[8] = Plasma protein binding in human in presence of human serum; format: ADME, cell-free; details: read-out: PPB (converted)

CN[C@H](CC(C)C)C(=O)N[C@H]1C(=O)N[C@@H](CC(N)=O)C(=O)N[C@H]2C(=O)N[C@H]3C(=O)N[C@H](C(=O)N[C@H](C(=O)NCCCO/N=C(\C(=O)N[C@@H]4C(=O)N5C(C(=O)[O-])=C(C[n+]6ccccc6)CS[C@H]45)c4nc(N)sc4Cl)c4cc(O)cc(O)c4-c4cc3ccc4O)[C@H](O)c3ccc(c(Cl)c3)Oc3cc2cc(c3O[C@@H]2O[C@H](CO)[C@@H](O)[C@H](O)[C@H]2O[C@H]2C[C@](C)(N)[C@H](O)[C@H](C)O2)Oc2ccc(cc2Cl)[C@H]1O showed a log10CFU/ml (Staphylococcus aureus [1]) of 3.77, a log10CFU/ml (Staphylococcus aureus [2]) of 5.13 and a log10CFU/ml (Staphylococcus aureus [3]) of 4.04. For the same compound, the log10CFU/ml (Staphylococcus aureus [4]) was 5.15, the Activity (Staphylococcus aureus [5]) was 94.7% and the MBC50 [6] was 0.06 µg/mL (≈ 0.0303 µM). The MBC90 [6] was 0.125 µg/mL (≈ 0.063 µM), the MBC [6] was 0.015 µg/mL (≈ 0.00756 µM) and the MIC50 [6] was 0.06 µg/mL (≈ 0.0303 µM). For the same compound, the MIC90 [6] was 0.125 µg/mL (≈ 0.063 µM).
CCCCCCCCCC(=O)N[C@@H](Cc1c[nH]c2ccccc12)C(=O)N[C@H](CC(N)=O)C(=O)N[C@@H](CC(=O)O)C(=O)N[C@@H]1C(=O)NCC(=O)N[C@@H](CCCN)C(=O)N[C@@H](CC(=O)O)C(=O)N[C@H](C)C(=O)N[C@@H](CC(=O)O)C(=O)NCC(=O)N[C@H](CO)C(=O)N[C@@H]([C@H](C)CC(=O)O)C(=O)N[C@@H](CC(=O)c2ccccc2N)C(=O)O[C@@H]1C showed a log10CFU/ml (Staphylococcus aureus [1]) of 3.02, a log10CFU/ml (Staphylococcus aureus [7]) of 4.95 and a fraction unbound [8] of 0.08. It also gave an MBC50 [6] of 1 µg/mL (≈ 0.617 µM), an MBC90 [6] of 2 µg/mL (≈ 1.23 µM) and an MBC [6] of 0.25 µg/mL (≈ 0.154 µM). For the same compound, the MIC50 [6] was 1 µg/mL (≈ 0.617 µM) and the MIC90 [6] was 1 µg/mL (≈ 0.617 µM).
